Sampled rows, rich in hits. Any-hit rate of the full collection: about 2.3%.
TRPC4 agonist – TRPC4 (mouse) channel activation. AID 2237. 310,000 tested, 0.49% active. B-score at 10 µM. Q9QUQ5. HEK293 TRPC4beta/mu-opioid, Fluo4 calcium fluorescence; hits give high values;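 active = B-score above 5 SD of library B-scores, and initial fluorescence ratio not above library mean plus 5 SD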;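 also: positive B-score marks a calcium rise read as TRPC4 activation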
Target sequence (Q9QUQ5 whole entry, looked up): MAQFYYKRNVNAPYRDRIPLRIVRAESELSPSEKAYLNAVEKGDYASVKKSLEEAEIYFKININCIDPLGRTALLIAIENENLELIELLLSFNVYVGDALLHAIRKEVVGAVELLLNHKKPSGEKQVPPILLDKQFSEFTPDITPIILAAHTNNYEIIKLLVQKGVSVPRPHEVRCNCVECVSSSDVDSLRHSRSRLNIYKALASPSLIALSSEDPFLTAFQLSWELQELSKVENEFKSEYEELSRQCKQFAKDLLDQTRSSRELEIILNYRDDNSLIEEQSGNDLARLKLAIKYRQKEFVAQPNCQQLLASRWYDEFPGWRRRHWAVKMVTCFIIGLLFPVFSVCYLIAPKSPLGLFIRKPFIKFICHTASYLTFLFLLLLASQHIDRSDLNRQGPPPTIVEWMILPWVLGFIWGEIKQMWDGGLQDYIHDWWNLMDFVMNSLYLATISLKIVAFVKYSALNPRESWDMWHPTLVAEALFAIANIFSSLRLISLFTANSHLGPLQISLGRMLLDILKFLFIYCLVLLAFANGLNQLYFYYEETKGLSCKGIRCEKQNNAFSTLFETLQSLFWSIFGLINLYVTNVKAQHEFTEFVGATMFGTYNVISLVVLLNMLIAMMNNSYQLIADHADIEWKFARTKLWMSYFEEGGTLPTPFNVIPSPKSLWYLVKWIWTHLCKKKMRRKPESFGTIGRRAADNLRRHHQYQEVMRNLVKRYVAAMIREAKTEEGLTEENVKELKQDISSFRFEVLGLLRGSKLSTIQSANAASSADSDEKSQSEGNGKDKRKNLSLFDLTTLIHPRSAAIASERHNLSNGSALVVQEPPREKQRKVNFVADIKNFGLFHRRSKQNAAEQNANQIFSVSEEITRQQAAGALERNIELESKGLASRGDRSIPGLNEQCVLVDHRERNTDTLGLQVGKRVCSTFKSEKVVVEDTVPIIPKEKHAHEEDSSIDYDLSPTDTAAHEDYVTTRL
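Material: HEK293 stable line with TRPC4beta plus mu-opioid receptor; technique: Fluo4 calcium-sensitive dye fluorescence, kinetic, 1 Hz baseline; timing: Fluo4 dye loading 45 min at room temperature, 110 s recording; controls: assay buffer as low control, maximal DAMGO as high control; read-out: integrated baseline-normalised fluorescence ratio, converted to per-well B score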
TRPC4 potent – TRPC4 (mouse) allosteric potentiation. HEK293 TRPC4beta/mu-opioid, DAMGO EC20, Fluo-4 Ca2+ flux; hits give high values. B-score at 10 µM. 310,000 tested, 0.42% active. AID 2227;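 active = B-score of calcium response area above 5 SD of library B-scores, with initial fluorescence ratio within 5 SD of library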
TRPC4 block – inhibitors of mouse TRPC4 channel; Q9QUQ5; HEK293 TRPC4beta/mu-opioid, DAMGO-evoked Fluo4 calcium flux; hits give low values; B-score at 10 µM; 300,000 tested, 0.39% active;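 active = B-score over 3 SD under the library average, no early fluorescence shift, positive overall ratio signal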
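Assay system: Stable TRPC4beta/mu-opioid receptor HEK293 cells | Reagent: DAMGO in two steps, submaximal then maximal | Compound dosing: Single concentration per test compound | Signal: Fluo4 Ca2+ flux fluorescence | Evaluation: Per-well B score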
TRPC6 inhibitor – mouse TRPC6 channel inhibition; AID 2553; 310,000 tested, 1.1% active; B-score at 10 µM; Q61143; HEK293-TRPC6, membrane potential dye, ACh-evoked depolarization; hits give low values;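 active = B-score under library mean minus 3 SD, initial fluorescence not abnormally high, positive integrated signal ratio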;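 also: B-score derived from integrated fluorescence ratio over the kinetic read; more negative B-score means stronger inhibition of depolarization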
TRPC6 act – mouse TRPC6 channel activation. Q61143. HEK293-TRPC6 membrane potential dye fluorescence; hits give high values. B-score at 10 µM. 310,000 tested, 0.13% active. AID 2550;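 active = B-score of the integrated fluorescence ratio above library mean plus 3 SD, and starting fluorescence ratio within library mean plus 5 SD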;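 also: higher score means more depolarization so channel activation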
TRPC4 spec 2 – mouse TRPC4 off-target activity of TRPC6 inhibitors, second screen. HEK293 TRPC4/MOR, membrane potential dye fluorescence; channel activated by saturating DAMGO dose. inhibition, % at 10 µM. shares compounds with TRPC6 inhibitor. 920 tested, 42% active;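 active = compounds whose fluorescence signal differed from control wells by over 3 SD, either direction, in both duplicate plates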
TRPC4 spec – mouse TRPC4 off-target activity of TRPC6 inhibitors; AID 2777; HEK293 TRPC4/mu-opioid, membrane potential fluorescence; 920 tested, 61% active; activity change, negative = inhibition, % at 10 µM; shares compounds with TRPC6 inhibitor;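 active = rise or fall in signal beyond 3 SD of buffer-only wells in both replicate plates, either sign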;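 also: integrated kinetic ratio of fluorescence range over baseline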
HEK293 MPD ctr 2-1 – second counter-screen for TRPC6 inhibitors: parental HEK293 cells; parental HEK293 membrane potential dye fluorescence; maximal acetylcholine challenge after compound addition; 920 tested, 31% active; signal change vs control, % at 10 µM; AID 2779; shares compounds with TRPC6 inhibitor;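 active = membrane potential signal moving either way by over 3 SD of the maximum-effect control, in both duplicate plates, meaning non-specific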
HEK293 MPD ctr-1 – parental HEK293 nonspecific activity of TRPC6 inhibitors; shares compounds with TRPC6 inhibitor; parental HEK293 membrane potential dye fluorescence; membrane potential signal change, % at 10 µM; 920 tested, 60% active; AID 2780;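 active = membrane potential signal shifting up or down by more than 3 SD of buffer-only wells, on both duplicate plates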
HEK293 MPD ctr-2 – checks TRPC6 modulator effects in parental HEK293 cells. shares compounds with TRPC6 inhibitor. membrane potential dye fluorescence. membrane potential signal change, % at 10 µM. 2,400 tested, 51% active;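 active = membrane potential signal moves up or down beyond 5 SD from buffer-only wells, on both duplicate plates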
HEK293 MPD ctr 2-2 – parental HEK293 nonspecific activity of TRPC6 modulators, second screen; AID 488926; 2,400 tested, 14% active; shares compounds with TRPC6 inhibitor; membrane potential dye fluorescence; after compound, maximal acetylcholine stimulation; inhibition, % at 10 µM;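 active = membrane potential signal drops by more than 5 SD from the mean control signal, in both duplicate plates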
TRPC4 ctr mod – selectivity of TRPC6 modulators against mouse TRPC4. shares compounds with TRPC6 inhibitor. HEK293 TRPC4/mu-opioid, membrane potential fluorescence. percent change from control (negative = decrease, positive = increase), % at 10 µM. 2,400 tested, 69% active;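 active = membrane potential signal moved up or down beyond 5 SD of buffer control wells, in both duplicate plates, actives on both sides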
TRPC4/MOR inh 2 – mouse TRPC4 off-target activity of TRPC6 modulators, second screen; shares compounds with TRPC6 inhibitor; HEK293 TRPC4/mu-opioid, membrane potential dye fluorescence; stimulated with maximal-effect DAMGO; inhibition, % at 10 µM; 2,400 tested, 55% active; AID 488928;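 active = drop in membrane potential signal beyond 5 SD of the control wells in both duplicate plates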;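 also: TRPC4 counter screen for TRPC6 hits run under conditions tuned for TRPC6 not TRPC4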
TRPC6 block conf – confirmation of mouse TRPC6 inhibitors. inhibition, % at 10 µM. 3,300 tested, 43% active. AID 488960. shares compounds with TRPC6 inhibitor. HEK293-TRPC6, membrane potential dye, ACh-evoked depolarization;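 active = fluorescence ratio falls more than 5 SD below the full-stimulation control mean, in both duplicate runs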;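 also: integrated fluorescence ratio of peak minus minimum over baseline after agonist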
TRPC6 act confirm – confirmation of mouse TRPC6 activators | shares compounds with TRPC6 inhibitor | HEK293-TRPC6 membrane potential dye fluorescence, FDSS | activation, % at 10 µM | 2,800 tested, 11% active;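 active = ratio signal rise beyond 5 SD above unstimulated control wells' mean, seen in both duplicate runs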
A number is an active result; – = inactive; · = not tested or not shown.

SMILES	TRPC4 agonist	TRPC4 potent	TRPC4 block	TRPC6 inhibitor	TRPC6 act	TRPC4 spec 2	TRPC4 spec	HEK293 MPD ctr 2-1	HEK293 MPD ctr-1	HEK293 MPD ctr-2	HEK293 MPD ctr 2-2	TRPC4 ctr mod	TRPC4/MOR inh 2	TRPC6 block conf	TRPC6 act confirm
COC(=O)c1ccc(S(=O)(=O)N2CCCCCC2)n1C	–	–	–	-5.4	–	·	·	·	·	–	–	7.5%	–	–	–
CC(C)CC[n+]1ccccc1/C=C/c1ccc(N(C)C)cc1	66	–	–	-5.8	–	·	·	·	·	719%	113%	115%	–	68%	·
COc1ccc2c(c1)c(C(=O)CN1CCN(Cc3ccccc3)CC1)c(C)n2C	–	–	–	-5.3	–	·	·	·	·	–	–	-14%	60%	–	–
Cc1cc(C)c(C(=O)c2ccc(C(=O)NC(C)(C)C)cc2)c(C)c1	–	–	–	–	–	·	·	·	·	·	·	·	·	·	·
CCn1c(SC)nnc1C1CCN(CC(=O)Nc2ccccc2N2CCOCC2)CC1	–	–	–	-5.4	–	·	·	·	·	–	–	–	–	–	–
CN(C)CCNC(=O)c1ccccc1	–	–	–	–	–	·	·	·	·	·	·	·	·	·	·
CC(C)c1ccc(S(=O)(=O)N2CCN(C(=O)C3CC3C)CC2)cc1 (stereo not given)	–	–	–	-10	16	·	·	·	·	–	–	17%	–	112%	145%
Cc1cc(=O)oc2cc(OCC(=O)N3CC[C@@]4(O)CCCC[C@H]4C3)c(Cl)cc12	–	–	–	–	–	·	·	·	·	·	·	·	·	·	·
COCCSc1nc2sc3c(c2c(=O)n1-c1ccccc1)CCN(C)C3	–	–	–	-7.5	–	·	·	·	·	-108.0%	–	-22.0%	–	–	–
CCN1CCN(CCCOc2ccc(Cl)cc2Br)CC1	–	–	–	–	–	·	·	·	·	·	·	·	·	·	·
COc1ccc(NC(=O)CN(C)C(=O)CNC(=O)c2ccc3c(c2)OCO3)cc1	–	–	–	–	–	·	·	·	·	·	·	·	·	·	·
COc1ccc([C@H]2[C@H](C(=O)C(C)(C)C)N3N=Cc4ccccc4C3C23C(=O)OC(C)(C)OC3=O)cc1 (stereo not given in full)	–	–	–	-6	–	·	·	·	·	–	–	9.0%	–	–	–
Cc1ccc2c(Cl)c(C)c(N3CCCC3)nc2n1	–	–	–	-5.7	–	·	·	·	·	-244%	70%	-40%	52%	54%	–
COc1ccc(-c2nc(-c3cccs3)c(-c3cccs3)[nH]2)cc1OC	–	–	–	-5.5	–	·	·	·	·	–	–	–	–	–	–
Cc1nnc(SCCn2c(N3CCN(C)CC3)nc3c2c(=O)[nH]c(=O)n3C)s1	–	–	–	-10.2	–	74.0%	-36.2%	–	-592.0%	·	·	·	·	68.8%	–
COc1ccc(C(=O)N2CCN(c3ccccc3)CC2)cc1S(=O)(=O)N1CCOCC1	–	–	–	–	–	·	·	·	·	·	·	·	·	·	·
CSc1ccc(C(=O)C2CCCN(Cc3ccc(N4CCNC4=O)cc3)C2)cc1 (stereo not given)	–	–	–	-5.8	–	·	·	·	·	–	–	–	88%	55%	–

From PubChem BioAssay
